Results: ChEMBL document CHEMBL3525992, “Identification of 20(S)-protopanaxadiol metabolites in human liver microsomes and human hepatocytes” (Drug Metab Dispos, 2011)

Columns and labels:
[1] = Drug excretion in Sprague-Dawley rat feces treated with 20(S)-protopanaxadiol at 100 mg/kg/day, po qd for 11 days administered via gavage by liquid chromatography-electrospray ionization ion trap mass spectrometry; format: ADME, organism-based; set-up: route oral; details: in vivo, 264 h
Summary of the method: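 PPD given by gavage at 10 mg/ml in 0.5% carboxymethyl cellulose sodium, 0.5% polysorbate-80 and 99% saline; 20 rats, one per metabolic cage. Feces collected over 0–288 h (48 h after last dose), blanks taken before dosing, frozen at -20°C.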

Hepatocyte [2] = test: Drug level in human hepatocytes treated with 20(S)-protopanaxadiol at 50 uM after 180 mins by liquid chromatography-electrospray ionization ion trap mass spectrometry; format: ADME, cell-based; details: 3 h
Summary of the method: (§1)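 Human hepatocytes (2 million cells/ml) in Williams' E medium with substrate 50 µM, 0.5% (v/v) final MeOH, 37°C for 3 h. Negative controls were substrate at 0 h and no substrate at 3 h. Quenched with equal volume acetonitrile, in duplicate. Methanol was added, then centrifugation, dry-down and reconstitution. Analysed by C8 reversed-phase LC with formic acid/methanol–ammonium acetate gradient, ESI ion trap MSⁿ, m/z 100–800.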

Liver microsome [3] = test: Retention time of the compound in mixed human liver microsomes treated with 20(S)-protopanaxadiol at 50 uM after 60 mins by liquid chromatography-electrospray ionization ion trap mass spectrometry; format: ADME; details: 1 h
Summary of the method: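 Pooled HLM protein 1.0 mg/ml with substrate 50 µM in 100 mM potassium phosphate pH 7.4, 0.1% (v/v) final MeOH. Preincubated 3 min at 37°C, started with 2.0 mM NADPH, incubated 60 min. Stopped with equal volume ice-cold acetonitrile. Controls lacked NADPH or substrate, in duplicate. Analysed on C8 reversed-phase column, formic acid methanol/ammonium acetate gradient, ESI ion trap MSⁿ.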

Liver microsome [4] = test: Drug metabolism in mixed human liver microsomes assessed as metabolite 7-2 ((2S,3S,4S,5R,6S)-6-(2-((2R,5S)-5-((3S,5R,8R,9R,10R,12R,14R,17S)-3,12-dihydroxy-4,4,8,10,14-pentamethylhexadecahydro-1H-cyclopenta[a]phenanthren-17-yl)-5-methyltetrahydrofuran-2-yl)propan-2-yloxy)-3,4,5-trihydroxytetrahydro-2H-pyran-2-carboxylic acid) formation at 50 uM after 120 mins by liquid chromatography-electrospray ionization ion trap mass spectrometry in presence of UDPGA; format: ADME
Summary of the method: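 Pooled human liver microsomes, 1.0 mg/ml protein, in 50 mM Tris-HCl pH 7.4 with 10 mM MgCl₂, 2 mM UDPGA and 25 µg/mL alamethicin. Preincubated 3 min at 37°C, started with substrate 50 µM (final MeOH 0.1%), run 120 min, stopped with ice-cold acetonitrile. Time-0 controls; duplicates. Analysed by LC/ESI ion-trap MSn.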

[5] = Retention time of the compound treated with 20(S)-protopanaxadiol at 100 uM measured after 60 mins by liquid chromatography-electrospray ionization ion trap mass spectrometry in presence of 10 uM 3-chloroperoxybenzoic acid; format: physicochemical; details: 1 h
Summary of the method: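 PPD 100 µM oxidised chemically with m-CPBA 10 µM in CH₂Cl₂, stirred at room temperature for 15 and 60 min. Mixture poured into Na₂CO₃-saturated ice water and extracted three times with ether before LC/MS analysis.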

Hepatocyte [6] = test: Retention time of the compound in human hepatocytes treated with 20(S)-protopanaxadiol at 50 uM after 180 mins by liquid chromatography-electrospray ionization ion trap mass spectrometry; format: ADME, cell-based; details: 3 h; summary of the method: as §1

## CC(C)(O)[C@H]1CC[C@@](C)([C@H]2CC[C@]3(C)[C@@H]2[C@H](O)C[C@@H]2[C@@]4(C)CCC(=O)C(C)(C)[C@@H]4CC[C@]23C)O1
[1]
  Drug excretion: metabolite_detected
Hepatocyte [2]
  Drug metabolism: metabolite_detected
Liver microsome [3]
  Retention_time: 19.7 min

## CC(C)(O)[C@H]1CC[C@@](C)([C@H]2CC[C@]3(C)[C@@H]2[C@H](O)C[C@@H]2[C@@]4(C)CC[C@H](O)C(C)(C)[C@@H]4CC[C@]23C)O1
Liver microsome [4]
  Drug metabolism: metabolite_detected
[1]
  Drug excretion: metabolite_detected
[5]
  Retention_time: 19.8 min
Hepatocyte [2]
  Drug metabolism: metabolite_detected
Liver microsome [3]
  Retention_time: 19.8 min

## CC(C)(O)[C@@H]1CC[C@@](C)([C@H]2CC[C@]3(C)[C@@H]2[C@H](O)C[C@@H]2[C@@]4(C)CCC(=O)C(C)(C)[C@@H]4CC[C@]23C)O1
[1]
  Drug excretion: metabolite_detected
Hepatocyte [2]
  Drug metabolism: metabolite_detected
Liver microsome [3]
  Retention_time: 19.1 min

## CC(C)(O)[C@@H](O)CC[C@](C)(O)[C@H]1CC[C@]2(C)[C@@H]1[C@H](O)C[C@@H]1[C@@]3(C)CC[C@H](O)C(C)(C)[C@@H]3CC[C@]12C
Hepatocyte [6]
  Retention_time: 13.2 min

## CC1(C)O[C@H]1CC[C@](C)(O)[C@H]1CC[C@]2(C)[C@@H]1[C@H](O)C[C@@H]1[C@@]3(C)CC[C@H](O)C(C)(C)[C@@H]3CC[C@]12C
[1]
  Drug excretion: metabolite_detected
[5]
  Retention_time: 18.7 min
Hepatocyte [2]
  Drug metabolism: metabolite_detected
Liver microsome [3]
  Retention_time: 18.7 min
